Measurements: ChEMBL document CHEMBL3600302, “A Ligand-Based Drug Design. Discovery of 4-Trifluoromethyl-7,8-pyranocoumarin as a Selective Inhibitor of Human Cytochrome P450 1A2” (J Med Chem, 2015)

Legend:
[1] = target: T1, Cytochrome P450 1A2 (Homo sapiens, UniProt P05177); assay: Inhibition of human microsomal CYP1A2-dependent methoxyresorufin-O-demethylase activity by spectrofluorimetric analysis in presence of NADPH regenerating solution
T1 sequence (P05177 whole entry): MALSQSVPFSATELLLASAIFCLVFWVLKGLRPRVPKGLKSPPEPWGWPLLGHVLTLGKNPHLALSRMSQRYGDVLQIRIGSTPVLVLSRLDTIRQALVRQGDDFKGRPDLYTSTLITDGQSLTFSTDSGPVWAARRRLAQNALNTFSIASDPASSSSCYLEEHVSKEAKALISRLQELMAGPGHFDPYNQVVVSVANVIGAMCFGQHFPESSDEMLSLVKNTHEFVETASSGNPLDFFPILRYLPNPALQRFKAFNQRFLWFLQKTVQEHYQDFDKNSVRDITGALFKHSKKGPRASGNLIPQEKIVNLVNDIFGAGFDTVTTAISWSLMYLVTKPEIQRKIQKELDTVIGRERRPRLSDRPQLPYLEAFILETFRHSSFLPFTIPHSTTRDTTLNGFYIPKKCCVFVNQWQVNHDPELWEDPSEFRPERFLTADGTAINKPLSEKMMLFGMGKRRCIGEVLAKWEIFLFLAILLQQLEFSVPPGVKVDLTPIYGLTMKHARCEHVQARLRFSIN
How it was run: (§1)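 Microsomal P450 (final 5 nM) in 0.1 M potassium phosphate pH 7.6 with MgCl2 at 37 °C. Substrate final 5 µM: ethoxyresorufin for 1A1/1B1, methoxyresorufin for 1A2. Ki was taken as the x-intercept of Dixon plots (1/v0 vs [I]). Mean ± SD of three independent experiments. Selectivity ratios are ratios of these Ki.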

[2] = target: T2, Cytochrome P450 1A1 (Homo sapiens, UniProt P04798); assay: Inhibition of human microsomal CYP1A1-dependent ethoxyresorufin-O-deethylase activity at 10 nM preincubated for 5 mins followed by NADPH regenerating solution and substrate addition measured over 6 mins by spectrofluorimetric analysis; conditions: 0.1 h, 0.01 µM
T2 sequence (P04798 whole entry): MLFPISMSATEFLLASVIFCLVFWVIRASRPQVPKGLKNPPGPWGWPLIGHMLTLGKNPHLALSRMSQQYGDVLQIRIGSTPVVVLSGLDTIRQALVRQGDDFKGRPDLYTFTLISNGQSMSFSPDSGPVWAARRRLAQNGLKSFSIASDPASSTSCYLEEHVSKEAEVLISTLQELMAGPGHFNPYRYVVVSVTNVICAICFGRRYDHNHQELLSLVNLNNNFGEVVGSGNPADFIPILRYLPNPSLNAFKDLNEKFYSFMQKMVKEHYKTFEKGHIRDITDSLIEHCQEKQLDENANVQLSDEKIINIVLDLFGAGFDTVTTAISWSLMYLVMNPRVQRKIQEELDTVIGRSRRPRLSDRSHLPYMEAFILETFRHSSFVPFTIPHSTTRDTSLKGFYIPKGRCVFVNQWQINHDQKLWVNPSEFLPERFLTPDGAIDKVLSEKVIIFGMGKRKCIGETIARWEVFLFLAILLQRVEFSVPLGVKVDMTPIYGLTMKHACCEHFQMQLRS
How it was run: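 Microsomal P450 in 0.1 M potassium phosphate pH 7.6 with MgCl2 and 10 nM inhibitor in DMSO, 2 mL final. Preincubated 5 min at 37 °C either with NADPH-regenerating solution, or without it, with NADPH then added at start. Reaction started with ethoxyresorufin (final 5 µM). Resorufin formation followed 6 min at 37 °C.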

[3] = species on record: Homo sapiens; assay: Selectivity ratio of Ki for human microsomal CYP1A1 to Ki for human microsomal CYP1A2
How it was run: as §1, with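 “1A2. […]” for “1A2.”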

[4] = target: T3, Aryl hydrocarbon receptor (Homo sapiens, UniProt P35869); assay: Activation of human AhR expressed in Saccharomyces cerevisiae MYA-3637 assessed as upregulation of […] at >10^-7 M by LacZ reporter assay; assay type: ADME
T3 sequence (P35869 whole entry): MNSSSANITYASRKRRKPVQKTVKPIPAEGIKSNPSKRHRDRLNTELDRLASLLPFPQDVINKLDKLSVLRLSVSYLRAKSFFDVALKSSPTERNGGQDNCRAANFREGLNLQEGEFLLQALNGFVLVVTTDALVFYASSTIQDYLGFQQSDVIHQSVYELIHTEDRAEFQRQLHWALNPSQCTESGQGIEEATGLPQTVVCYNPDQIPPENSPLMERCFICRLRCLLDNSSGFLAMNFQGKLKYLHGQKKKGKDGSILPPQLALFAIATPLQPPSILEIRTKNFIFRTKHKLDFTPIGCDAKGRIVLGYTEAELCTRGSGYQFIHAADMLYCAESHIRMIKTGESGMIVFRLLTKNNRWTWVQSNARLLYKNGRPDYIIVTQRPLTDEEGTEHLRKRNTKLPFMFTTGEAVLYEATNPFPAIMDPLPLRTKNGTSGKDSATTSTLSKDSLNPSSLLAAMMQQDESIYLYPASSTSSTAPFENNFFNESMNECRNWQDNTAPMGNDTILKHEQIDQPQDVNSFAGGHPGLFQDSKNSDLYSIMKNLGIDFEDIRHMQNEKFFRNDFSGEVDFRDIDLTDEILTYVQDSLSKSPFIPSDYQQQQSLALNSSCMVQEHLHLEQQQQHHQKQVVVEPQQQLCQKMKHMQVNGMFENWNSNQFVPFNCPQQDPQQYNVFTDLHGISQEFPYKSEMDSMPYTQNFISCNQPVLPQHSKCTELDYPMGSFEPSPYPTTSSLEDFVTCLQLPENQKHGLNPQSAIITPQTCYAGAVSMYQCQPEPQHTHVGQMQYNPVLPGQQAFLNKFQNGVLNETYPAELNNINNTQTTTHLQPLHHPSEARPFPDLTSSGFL
How it was run: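 Yeast MYA-3637 carrying integrated human AhR (GAL promoter) and a lacZ reporter, grown on synthetic minimal medium without tryptophan, with galactose as carbon source. Compounds in DMSO were added to overnight culture in quadruplicate. Next day A600 was read, then lysis buffer (0.2% sarcosyl, 1 mM DTT, 0.4 mg/mL ONPG) was added. A405/A600 ratio was taken. βNF 10^-8 M served as positive control. At least three repeats.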

[5] = target: T2, Cytochrome P450 1A1; assay: Inhibition of human microsomal CYP1A1-dependent ethoxyresorufin-O-deethylase activity by spectrofluorimetric analysis in presence of NADPH regenerating solution
How it was run: as §1, with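 “1A2. […]” for “1A2.”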

Ki [1]: 30 nM | inhibition (INH) [2]: Not Active | Ratio Ki [3]: 14 | Activity [4]: Active | Ki [5]: 430 nM
SMILES: Cc1cc2c(ccc3c(=O)cc(-c4ccccc4)oc32)o1
